Data: ChEMBL document CHEMBL4680083, “Identification of Tricyclic Agonists of Sphingosine-1-phosphate Receptor 1 (S1P) Employing Ligand-Based Drug Design” (J Med Chem, 2016)
Active and inactive are the calls of the source. The calls are words filed in the database; no cut-off is given here.

Experiments:
Rattus norvegicus [1] = test: Antiarthritic activity in Lewis rat model of Complete Freund's adjuvant-induced arthritis assessed as reduction in paw swelling at 0.1 mg/kg, po qd administered for 21 days after CFA injection and measured weekly three times upto day 21 by water displacement plethysmometry; format: functional; details: time 21.0 day
Method in brief: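 Male Lewis rats, 200−225 g, n = 8 per group. Immunized at the tail base with 100 μL of 10 mg/mL ground Mycobacterium butyricum in incomplete Freund's adjuvant. Oral dosing once daily in PEG300 vehicle from the day of immunization for 21 days, at 0.03, 0.1 or 1.0 mg/kg. Dexamethasone 0.1 mg/kg PO QD as positive control. Paw volume by water displacement plethysmometry, day 7 to day 21.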

[2] = Plasma concentration in Lewis rat at 1 mg/kg, po measured at 24 hrs; format: ADME, organism-based; details: Lewis, plasma
Method in brief: (§1)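 Lewis rats received a single oral 1.0 mg/kg dose as solution or suspension in PEG300. Blood was drawn retro-orbitally under isoflurane at 4 h and 24 h, within the blood lymphocyte reduction study. n = 3−4 per group, group mean reported.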

[3] = Ratio of plasma concentration in Lewis rat at 1 mg/kg, po measured at 4 hrs to plasma concentration in Lewis rat at 1 mg/kg, po measured at 24 hrs; format: ADME, organism-based; details: in vivo
[4] = Selectivity index, ratio of EC50 for agonist activity at human S1P3 expressed in CHO cell membranes to EC50 for agonist activity at human S1P1 expressed in CHO cell membranes; format: cell-based
[5] = biological target: Sphingosine 1-phosphate receptor 3 (Homo sapiens, UniProt Q99500); test: Agonist activity at human S1P3 expressed in CHO cell membranes assessed as stimulation of [35S]-GTPgamma-S binding measured after 45 mins by liquid scintillation counting method; set-up: species or system Cell membrane
Sequence of Sphingosine 1-phosphate receptor 3 (Q99500 whole entry): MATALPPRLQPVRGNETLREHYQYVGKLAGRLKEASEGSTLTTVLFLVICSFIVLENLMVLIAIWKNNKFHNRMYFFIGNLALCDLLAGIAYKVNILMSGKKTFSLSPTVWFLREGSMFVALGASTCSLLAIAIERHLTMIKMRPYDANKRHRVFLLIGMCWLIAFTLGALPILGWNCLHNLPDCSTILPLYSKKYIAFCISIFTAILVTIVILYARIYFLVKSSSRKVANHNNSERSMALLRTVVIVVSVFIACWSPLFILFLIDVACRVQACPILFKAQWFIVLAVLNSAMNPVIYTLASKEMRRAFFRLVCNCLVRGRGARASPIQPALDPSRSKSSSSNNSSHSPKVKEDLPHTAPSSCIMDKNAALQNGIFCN

[6] = biological target: Sphingosine 1-phosphate receptor 1 (Homo sapiens, UniProt P21453); test: Agonist activity at human S1P1 expressed in CHO cell membranes assessed as stimulation of [35S]-GTPgamma-S binding measured after 45 mins by liquid scintillation counting method; set-up: species or system Cell membrane
Sequence of Sphingosine 1-phosphate receptor 1 (P21453 whole entry): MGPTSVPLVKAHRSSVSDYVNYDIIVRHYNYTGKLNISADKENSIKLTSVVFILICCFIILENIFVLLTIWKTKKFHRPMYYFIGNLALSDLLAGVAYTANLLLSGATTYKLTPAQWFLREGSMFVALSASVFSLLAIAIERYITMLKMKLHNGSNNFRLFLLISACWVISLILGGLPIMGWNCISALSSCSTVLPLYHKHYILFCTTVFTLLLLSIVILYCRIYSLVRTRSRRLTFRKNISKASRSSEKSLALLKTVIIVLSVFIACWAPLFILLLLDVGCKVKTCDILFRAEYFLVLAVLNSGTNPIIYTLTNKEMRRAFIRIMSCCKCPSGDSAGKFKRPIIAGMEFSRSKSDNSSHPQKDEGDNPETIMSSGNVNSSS
Method in brief: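 S1P1/CHO cell membranes at 3 μg protein/well with 3-fold compound dilutions. [35S]GTPγS 0.2 nM final, 45 min at room temperature. Filter-plate capture, water washes, scintillation counting. EC50 taken at 50% of each compound's own Ymax.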

[7] = Plasma concentration in Lewis rat at 1 mg/kg, po measured at 4 hr; format: ADME, organism-based; details: Lewis, plasma; method in brief: as §1
Rattus norvegicus [8] = test: Reduction in circulating lymphocytes count in Lewis rat blood at 1 mg/kg, po measured at 24 hrs by hematology analyzer based analysis; format: functional; set-up: scale not given: the % may be the effect or the level left
Method in brief: (§2)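 Lewis rats were given an oral dose as a solution or suspension in PEG300, with controls receiving vehicle only. Blood was taken by retro-orbital bleeding under isoflurane at 4 and 24 h. Lymphocytes were counted on a hematology analyzer. Reduction is relative to the vehicle group, averaged over the animals in each group (n = 3−4).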

Rattus norvegicus [9] = test: Reduction in circulating lymphocytes count in Lewis rat blood at 1 mg/kg, po measured at 4 hrs by hematology analyzer based analysis; format: functional; set-up: scale not given: the % may be the effect or the level left; method in brief: as §2

Row | concentration at 24 h [2] [nM] | Ratio [3] | EC50 [5] [nM] | EC50 [6] [nM] | concentration at 4 h [7] [nM] | Structure (SMILES) | Activity (Rattus norvegicus [1]) | Ratio EC50 [4] | Activity (Rattus norvegicus [8]) [%] | Activity (Rattus norvegicus [9]) [%]
1 |  |  |  |  |  | C[C@@H]1C[C@H]2[C@@H]3CCC4=CC(=O)C=C[C@]4(C)[C@@]3(F)[C@@H](O)C[C@]2(C)[C@@]1(O)C(=O)CO | Active |  |  | 
2 | 43 | 4 | 1900 | 0.48 | 160 | O=C(O)C1CN(Cc2ccc3c(c2)CCc2c-3noc2-c2noc(-c3ccccc3)c2C(F)(F)F)C1 |  | 4000 | 87 | 83
3 | 46 | 7 | 15000 | 1.6 | 320 | O=C(O)C1CN(Cc2cc3c(cc2F)-c2noc(-c4noc(-c5ccccc5)c4C(F)(F)F)c2CC3)C1 |  | 9400 | 79 | 74
4 | 32 | 6 | 4600 | 0.58 | 190 | O=C(O)C1CN(Cc2ccc3c(c2)CCc2c-3noc2-c2snc(-c3ccccc3)c2C(F)(F)F)C1 |  | 7900 | 69 | 74
5 | 56 | 6 | > 31000 | 0.25 | 330 | O=C(O)C1CN(Cc2ccc3c(c2)OCc2c-3noc2-c2onc(-c3ccccc3)c2C(F)(F)F)C1 |  | > 120000 | 89 | 82
6 | 5 | 6 | 26000 | 1.5 | 28 | CC(C)Oc1ccc(-c2onc3c2CCc2cc(CN4CC(C(=O)O)C4)ccc2-3)cc1C(F)(F)F |  | 17000 | 21 | 57
7 | 4 | 48 | 1200 | 0.87 | 190 | Cc1cc2c(cc1CN1CC(C(=O)O)C1)CCc1c-2noc1-c1noc(-c2ccccc2)c1C(F)(F)F |  | 1400 | 34 | 85
8 | 17 | 4 | 2100 | 0.98 | 68 | O=C(O)C1CN(Cc2ccc3c(c2)CCc2c-3noc2-c2ccc(C3CCCCC3)c(C(F)(F)F)c2)C1 |  | 2100 | 32 | 35
